Several values for one entry are separate records, joined by “and”; a condition that tells them apart may be missing. Equal values may be shown once.
System: U2OS
Assay: Multiplex assay against U2OS
Assay type: toxicity, cell-based
Conditions: human, number of replicates 2
How it was run: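 Compound was added to live cells that had been stained at seeding with Hoechst33342, BioTracker Green Microtubule Cytoskeleton Dye, MitoTracker Red and Annexin V Alexa Fluor 680, and imaging followed on a CQ1 microscope at 37°C and 5% CO2. CellPathfinder machine-learning gating divided cells into Hoechst high-intensity objects or normal cells, normal cells into healthy, pyknosed or fragmented nuclei, and pyknosed cells into mitotic or apoptotic. Tubulin, mitochondrial-mass and membrane-permeability phenotypes are per cents of healthy-nucleus cells.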

[1] = 12 h, 1 µM, compound concentration 1 uM
[2] = 12 h, 10 µM, compound concentration 10 uM
[3] = 24 h, 1 µM, compound concentration 1 uM
[4] = 24 h, 10 µM, compound concentration 10 uM
[5] = 48 h, 1 µM, compound concentration 1 uM
[6] = 48 h, 10 µM, compound concentration 10 uM

SMILES: CCCNc1ccc2ncc(-c3ccncc3)n2n1
- Population Apoptotic (%) [1]: 60% and 74%
- Population Healthy Nuclei (%) [1]: 58% and 81%
- Population Hoechst High Intensity Objects (%) [1]: 0%
- Population Membrane Permeable-Phenotype (%) [1]: 11% and 2%
- Population Mitochondria Different-Phenotype (%) [1]: 11% and 0%
- Population Mitotic Cells (%) [1]: 40% and 25%
- Population Normal (%) [1]: 100%
- Population Pyknosed Nuclei (%) [1]: 17% and 14%
- Population Tubulin-Different-Phenotype (%) [1]: 76% and 86%
- Population Apoptotic (%) [2]: 81% and 78%
- Population Healthy Nuclei (%) [2]: 35% and 57%
- Population Hoechst High Intensity Objects (%) [2]: 0% and 1%
- Population Membrane Permeable-Phenotype (%) [2]: 6% and 8%
- Population Mitochondria Different-Phenotype (%) [2]: 6% and 3%
- Population Mitotic Cells (%) [2]: 18% and 22%
- Population Normal (%) [2]: 100% and 98%
- Population Pyknosed Nuclei (%) [2]: 24% and 33%
- Population Tubulin-Different-Phenotype (%) [2]: 68% and 60%
- Population Apoptotic (%) [3]: 66% and 87%
- Population Healthy Nuclei (%) [3]: 71% and 89%
- Population Hoechst High Intensity Objects (%) [3]: 0%
- Population Membrane Permeable-Phenotype (%) [3]: 10% and 3%
- Population Mitochondria Different-Phenotype (%) [3]: 3% and 1%
- Population Mitotic Cells (%) [3]: 33% and 12%
- Population Normal (%) [3]: 100% and 99%
- Population Pyknosed Nuclei (%) [3]: 7%
- Population Tubulin-Different-Phenotype (%) [3]: 76% and 88%
- Population Apoptotic (%) [4]: 78% and 90%
- Population Healthy Nuclei (%) [4]: 26% and 53%
- Population Hoechst High Intensity Objects (%) [4]: 0% and 2%
- Population Membrane Permeable-Phenotype (%) [4]: 16% and 7%
- Population Mitochondria Different-Phenotype (%) [4]: 8% and 7%
- Population Mitotic Cells (%) [4]: 21% and 9%
- Population Normal (%) [4]: 100% and 97%
- Population Pyknosed Nuclei (%) [4]: 31% and 33%
- Population Tubulin-Different-Phenotype (%) [4]: 66% and 69%
- Population Apoptotic (%) [5]: 57% and 66%
- Population Healthy Nuclei (%) [5]: 71% and 88%
- Population Hoechst High Intensity Objects (%) [5]: 0%
- Population Membrane Permeable-Phenotype (%) [5]: 6% and 3%
- Population Mitochondria Different-Phenotype (%) [5]: 6% and 2%
- Population Mitotic Cells (%) [5]: 42% and 33%
- Population Normal (%) [5]: 100%
- Population Pyknosed Nuclei (%) [5]: 11% and 7%
- Population Tubulin-Different-Phenotype (%) [5]: 69% and 86%
- Population Apoptotic (%) [6]: 81% and 78%
- Population Healthy Nuclei (%) [6]: 23% and 37%
- Population Hoechst High Intensity Objects (%) [6]: 0% and 1%
- Population Mitochondria Different-Phenotype (%) [6]: 23% and 8%
- Population Mitotic Cells (%) [6]: 18% and 21%
- Population Normal (%) [6]: 100% and 98%
- Population Pyknosed Nuclei (%) [6]: 29% and 51%
- Population Tubulin-Different-Phenotype (%) [6]: 46% and 62%

SMILES: C[C@H](N)Cn1ccc2cc(F)c(Cl)cc21.O=C(O)/C=C/C(=O)O
- Population Apoptotic (%) [1]: 47% and 66%
- Population Fragmented Nuclei (%) [1]: 4% and 8%
- Population Healthy Nuclei (%) [1]: 87% and 84%
- Population Hoechst High Intensity Objects (%) [1]: 0%
- Population Membrane Permeable-Phenotype (%) [1]: 0%
- Population Mitochondria Different-Phenotype (%) [1]: 0%
- Population Mitotic Cells (%) [1]: 52% and 33%
- Population Normal (%) [1]: 99% and 100%
- Population Pyknosed Nuclei (%) [1]: 8% and 6%
- Population Tubulin-Different-Phenotype (%) [1]: 94% and 44%
- Population Apoptotic (%) [2]: 40% and 50%
- Population Fragmented Nuclei (%) [2]: 5% and 12%
- Population Healthy Nuclei (%) [2]: 88% and 75%
- Population Hoechst High Intensity Objects (%) [2]: 0%
- Population Membrane Permeable-Phenotype (%) [2]: 1% and 8%
- Population Mitochondria Different-Phenotype (%) [2]: 1% and 0%
- Population Mitotic Cells (%) [2]: 60% and 50%
- Population Normal (%) [2]: 99% and 100%
- Population Pyknosed Nuclei (%) [2]: 6% and 12%
- Population Tubulin-Different-Phenotype (%) [2]: 62% and 37%
- Population Apoptotic (%) [3]: 100% and 62%
- Population Fragmented Nuclei (%) [3]: 6% and 1%
- Population Healthy Nuclei (%) [3]: 91% and 90%
- Population Hoechst High Intensity Objects (%) [3]: 0%
- Population Membrane Permeable-Phenotype (%) [3]: 0%
- Population Mitochondria Different-Phenotype (%) [3]: 0%
- Population Normal (%) [3]: 100% and 99%
- Population Pyknosed Nuclei (%) [3]: 2% and 7%
- Population Tubulin-Different-Phenotype (%) [3]: 54% and 88%
- Population Apoptotic (%) [4]: 42% and 80%
- Population Fragmented Nuclei (%) [4]: 3% and 9%
- Population Healthy Nuclei (%) [4]: 89% and 78%
- Population Hoechst High Intensity Objects (%) [4]: 0%
- Population Membrane Permeable-Phenotype (%) [4]: 1% and 3%
- Population Mitochondria Different-Phenotype (%) [4]: 1% and 0%
- Population Mitotic Cells (%) [4]: 57% and 20%
- Population Normal (%) [4]: 99% and 100%
- Population Pyknosed Nuclei (%) [4]: 6% and 12%
- Population Tubulin-Different-Phenotype (%) [4]: 73% and 31%
- Population Apoptotic (%) [5]: 54% and 34%
- Population Fragmented Nuclei (%) [5]: 5% and 2%
- Population Healthy Nuclei (%) [5]: 83% and 90%
- Population Hoechst High Intensity Objects (%) [5]: 0%
- Population Membrane Permeable-Phenotype (%) [5]: 0% and 1%
- Population Mitochondria Different-Phenotype (%) [5]: 0%
- Population Mitotic Cells (%) [5]: 45% and 65%
- Population Normal (%) [5]: 100%
- Population Pyknosed Nuclei (%) [5]: 11% and 7%
- Population Tubulin-Different-Phenotype (%) [5]: 69% and 92%
- Population Apoptotic (%) [6]: 50% and 52%
- Population Fragmented Nuclei (%) [6]: 10% and 5%
- Population Healthy Nuclei (%) [6]: 75% and 89%
- Population Hoechst High Intensity Objects (%) [6]: 0%
- Population Membrane Permeable-Phenotype (%) [6]: 1%
- Population Mitochondria Different-Phenotype (%) [6]: 0%
- Population Mitotic Cells (%) [6]: 50% and 47%
- Population Normal (%) [6]: 100%
- Population Pyknosed Nuclei (%) [6]: 13% and 5%
- Population Tubulin-Different-Phenotype (%) [6]: 55% and 81%

SMILES: COc1cccc(Cn2cc(C(=O)Nc3ccc(C)c(S(=O)(=O)N4CCOCC4)c3)c(-c3ccc(C)cc3)n2)c1
- Population Apoptotic (%) [1]: 33% and 76%
- Population Healthy Nuclei (%) [1]: 46% and 76%
- Population Hoechst High Intensity Objects (%) [1]: 0%
- Population Membrane Permeable-Phenotype (%) [1]: 7% and 0%
- Population Mitochondria Different-Phenotype (%) [1]: 0% and 4%
- Population Mitotic Cells (%) [1]: 66% and 23%
- Population Normal (%) [1]: 100%
- Population Pyknosed Nuclei (%) [1]: 21% and 13%
- Population Tubulin-Different-Phenotype (%) [1]: 38% and 54%
- Population Apoptotic (%) [2]: 71% and 52%
- Population Healthy Nuclei (%) [2]: 45% and 79%
- Population Hoechst High Intensity Objects (%) [2]: 0%
- Population Membrane Permeable-Phenotype (%) [2]: 47% and 38%
- Population Mitochondria Different-Phenotype (%) [2]: 11% and 9%
- Population Mitotic Cells (%) [2]: 28% and 47%
- Population Normal (%) [2]: 100%
- Population Pyknosed Nuclei (%) [2]: 37% and 17%
- Population Tubulin-Different-Phenotype (%) [2]: 88% and 90%
- Population Apoptotic (%) [3]: 37% and 76%
- Population Fragmented Nuclei (%) [3]: 24% and 8%
- Population Healthy Nuclei (%) [3]: 48% and 78%
- Population Hoechst High Intensity Objects (%) [3]: 0%
- Population Mitochondria Different-Phenotype (%) [3]: 14% and 5%
- Population Mitotic Cells (%) [3]: 62% and 23%
- Population Normal (%) [3]: 100% and 99%
- Population Pyknosed Nuclei (%) [3]: 27% and 13%
- Population Tubulin-Different-Phenotype (%) [3]: 64% and 65%
- Population Apoptotic (%) [4]: 60% and 72%
- Population Fragmented Nuclei (%) [4]: 15% and 6%
- Population Healthy Nuclei (%) [4]: 46% and 70%
- Population Hoechst High Intensity Objects (%) [4]: 0%
- Population Membrane Permeable-Phenotype (%) [4]: 44% and 47%
- Population Mitotic Cells (%) [4]: 40% and 27%
- Population Normal (%) [4]: 100%
- Population Pyknosed Nuclei (%) [4]: 38% and 23%
- Population Tubulin-Different-Phenotype (%) [4]: 94% and 90%
- Population Apoptotic (%) [5]: 45% and 67%
- Population Healthy Nuclei (%) [5]: 48% and 83%
- Population Hoechst High Intensity Objects (%) [5]: 0%
- Population Membrane Permeable-Phenotype (%) [5]: 10% and 3%
- Population Mitochondria Different-Phenotype (%) [5]: 10% and 4%
- Population Mitotic Cells (%) [5]: 54% and 32%
- Population Normal (%) [5]: 100%
- Population Pyknosed Nuclei (%) [5]: 26% and 12%
- Population Tubulin-Different-Phenotype (%) [5]: 65% and 80%
- Population Apoptotic (%) [6]: 73% and 70%
- Population Fragmented Nuclei (%) [6]: 7% and 21%
- Population Healthy Nuclei (%) [6]: 63% and 32%
- Population Hoechst High Intensity Objects (%) [6]: 0%
- Population Membrane Permeable-Phenotype (%) [6]: 56% and 33%
- Population Mitochondria Different-Phenotype (%) [6]: 21% and 16%
- Population Mitotic Cells (%) [6]: 26% and 29%
- Population Normal (%) [6]: 99% and 100%
- Population Pyknosed Nuclei (%) [6]: 28% and 45%
- Population Tubulin-Different-Phenotype (%) [6]: 85% and 100%

From ChEMBL document CHEMBL5303300, “EUbOPEN Chemogenomics Library - Multiplex” (2023)
